Screens (PubChem)
An excerpt weighted towards active compounds, which were near 1.8% of everything screened.
MC4R barr agon – human MC4R agonism via beta-arrestin | P32245 | U2OS MC4R beta-arrestin complementation, luminescence; percent of melanotan II response, DMSO zero | activation, % at 8.9 µM | 360,000 compounds, 0.98% hits;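 active = activation above a per-plate cutoff, the mean activation of sample wells on that plate plus 3 SD, cut at about 8% in these data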
NOD2 RIPK2 PPI – inhibitors of human NOD2-RIPK2 interaction; inhibition, % at 4.98 µM; CHO BLA complementation NOD2-RIPK2, CCF4 ratio; 360,000 compounds, 0.38% hits; O43353; in the data active = inhibition above about 21%;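 also: 0% = vehicle only and 100% = reference blocker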
TLR9-MyD88 block – inhibitors of human TLR9-MyD88 binding; Q9NR96+Q99836; CHO BLA complementation TLR9-MyD88, CCF4 FRET ratio; inhibition, % at 4.98 µM; 340,000 compounds, 0.21% hits;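 active = inhibition above the mean over all tested compounds plus 3 SD, cut at about 21% in these data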;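 also: 0% = DMSO only wells and 100% = clavulanate BLA inhibitor control wells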
TLR4 MyD88 comp – inhibitors of human TLR4-MyD88 binding | O00206+Q99836 | HeLa CL3-4 TLR4/MyD88 BLA complementation, FRET ratio | inhibition, % at 8.4 µM | 200,000 compounds, 0.18% hits | AID 861; in the data active = inhibition above about 25%;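 also: 0% = vehicle and 100% = reference inhibitor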
Target sequence (O00206 whole entry, looked up): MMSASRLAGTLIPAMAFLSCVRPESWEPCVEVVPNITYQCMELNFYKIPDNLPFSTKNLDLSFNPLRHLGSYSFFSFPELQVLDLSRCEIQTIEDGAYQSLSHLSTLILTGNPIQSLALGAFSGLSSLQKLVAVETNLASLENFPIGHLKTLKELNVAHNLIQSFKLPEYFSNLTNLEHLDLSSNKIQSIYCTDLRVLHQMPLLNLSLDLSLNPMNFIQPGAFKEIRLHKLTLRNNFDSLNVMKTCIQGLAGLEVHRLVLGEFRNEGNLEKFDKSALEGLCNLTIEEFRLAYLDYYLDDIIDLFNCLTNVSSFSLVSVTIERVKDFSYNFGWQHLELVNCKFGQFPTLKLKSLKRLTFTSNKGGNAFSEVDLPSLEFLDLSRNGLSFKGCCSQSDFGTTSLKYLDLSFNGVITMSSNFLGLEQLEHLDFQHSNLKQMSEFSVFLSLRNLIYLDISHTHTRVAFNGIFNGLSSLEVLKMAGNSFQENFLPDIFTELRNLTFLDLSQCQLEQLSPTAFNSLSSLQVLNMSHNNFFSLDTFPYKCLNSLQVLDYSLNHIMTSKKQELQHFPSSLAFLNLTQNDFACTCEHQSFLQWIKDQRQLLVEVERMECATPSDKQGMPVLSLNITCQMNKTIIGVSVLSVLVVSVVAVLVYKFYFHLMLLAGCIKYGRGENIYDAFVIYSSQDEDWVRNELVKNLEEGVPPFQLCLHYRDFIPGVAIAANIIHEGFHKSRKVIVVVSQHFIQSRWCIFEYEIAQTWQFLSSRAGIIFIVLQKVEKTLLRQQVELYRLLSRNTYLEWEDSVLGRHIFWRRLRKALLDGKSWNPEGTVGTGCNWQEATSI
Target sequence (Q99836 whole entry, looked up): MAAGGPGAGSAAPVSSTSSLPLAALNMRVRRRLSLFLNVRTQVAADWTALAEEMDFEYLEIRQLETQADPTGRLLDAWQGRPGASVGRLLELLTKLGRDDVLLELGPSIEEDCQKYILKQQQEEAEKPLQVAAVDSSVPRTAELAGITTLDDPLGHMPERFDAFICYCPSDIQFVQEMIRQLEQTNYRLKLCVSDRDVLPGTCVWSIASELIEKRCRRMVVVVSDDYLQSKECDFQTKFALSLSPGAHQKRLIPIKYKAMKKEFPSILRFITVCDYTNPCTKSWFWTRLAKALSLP
MC4R antag cAMP – blocks human MC4R cAMP signaling | MC4R-expressing cells, MTII-stimulated cAMP, LANCE TR-FRET | P32245 | AID 540295 | 360,000 compounds, 0.48% hits | inhibition, % at 6.5 µM;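 active = inhibition above its plate's cutoff, the mean of tested wells on that plate plus 3 SD, cut at about 29% in these data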;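 also: 0% = Melanotan II alone and 100% = Melanotan II plus saturating MCL0020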
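Material: human MC4R-expressing U2OS cells. Probe or stimulus: Melanotan II challenge. Dosing: 6.5 µM single dose. Times: 30-min compound, 1-h challenge, 1-h detection, room temperature. Technique: TR-FRET with Eu-cAMP and labeled anti-cAMP, 671 nm. Replication: singlicate.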
Active calls of the source: *; ! = not active in a repeat.

How did CCCC(=O)OCC(=O)Nc1ccccc1Sc1ccccc1 do in these assays?
MC4R barr agon: -1; NOD2 RIPK2 PPI: 2; TLR9-MyD88 block: -12; TLR4 MyD88 comp: -4; MC4R antag cAMP: 19

What do the screens show for `CC(=O)NC(Cc1cccc(C)c1)C(=O)NC1CCN(C(=O)c2ccc([N+](=O)[O-])cc2)CC1` (centres undefined)?
MC4R barr agon: -2; NOD2 RIPK2 PPI: -4; TLR9-MyD88 block: -4; TLR4 MyD88 comp: 4; MC4R antag cAMP: 11

What do the screens show for `COc1ccc(C2C(O)C(c3c[nH]c4ccccc34)=NN2C(=O)CCl)cc1` (centres undefined)?
MC4R barr agon: 16*; NOD2 RIPK2 PPI: 1; TLR9-MyD88 block: -4; MC4R antag cAMP: 12

How did CC(C)(C)c1ccc(OCCCC(=O)Nc2nnc(C3CC3)s2)cc1 do in these assays?
MC4R barr agon: 3; NOD2 RIPK2 PPI: -2; TLR9-MyD88 block: 6; MC4R antag cAMP: 6

What do the screens show for `O=C(c1ccco1)N1CCN(CC(O)COc2ccc(Br)cc2)CC1` (centres undefined)?
MC4R barr agon: -3; NOD2 RIPK2 PPI: 11; TLR9-MyD88 block: -4; MC4R antag cAMP: 10

Results for O=C1c2[nH]nc(-c3ccccc3O)c2C(c2ccc(F)cc2)N1Cc1ccco1 (centres undefined) ?
MC4R barr agon: 13*; NOD2 RIPK2 PPI: 0; TLR9-MyD88 block: 4; TLR4 MyD88 comp: -5; MC4R antag cAMP: -1

What do the screens show for `COc1ccc(CCC(C)NCCc2ccc(Cl)cc2Cl)cc1` (centres undefined)?
MC4R barr agon: 9.2*; NOD2 RIPK2 PPI: -3; TLR9-MyD88 block: -8; MC4R antag cAMP: -4

How did COC(=O)c1cc2c(n1S(=O)(=O)c1ccc(C)cc1)C(=O)C(=O)c1[nH]cc(C(=O)OCc3ccccc3)c1-2 do in these assays?
MC4R barr agon: 37*; NOD2 RIPK2 PPI: -4; TLR9-MyD88 block: -6; MC4R antag cAMP: -27

Results for COc1ccc([N+](=O)[O-])cc1NC(=O)C(C)OC(=O)CC1CCCC1 (centres undefined) ?
MC4R barr agon: -1; NOD2 RIPK2 PPI: -7; TLR9-MyD88 block: 6; MC4R antag cAMP: 0

Results for C#CC(=O)N(c1cccc(OC)c1)C(C(=O)NC1CCCC1)c1cccs1 (centres undefined) ?
MC4R barr agon: 8; NOD2 RIPK2 PPI: 10; TLR9-MyD88 block: 6; TLR4 MyD88 comp: 18; MC4R antag cAMP: 35*

Results for Cc1ccc2nc(N(CCCN(C)C)C(=O)c3cc(-c4cccs4)nc4ccccc34)sc2c1 ?
MC4R barr agon: 9.2*; NOD2 RIPK2 PPI: 0; TLR9-MyD88 block: -23; MC4R antag cAMP: 5

How did COc1ccc(N(C(=O)c2ccco2)C(C(=O)NC2CCCC2)c2cccs2)c(OC)c1 (centres undefined) do in these assays?
MC4R barr agon: 0; NOD2 RIPK2 PPI: -9; TLR9-MyD88 block: -8; MC4R antag cAMP: 27

How did COc1ccc(N2CCN(c3ccc(NC(=O)c4ccc5c(c4)OCO5)cc3C#N)CC2)cc1 do in these assays?
MC4R barr agon: 0; NOD2 RIPK2 PPI: -1; TLR9-MyD88 block: 2; TLR4 MyD88 comp: -12; MC4R antag cAMP: 17

How did O=c1c2ccc(Cl)cc2nc2n1CC/C2=C\c1cccc(O)c1 do in these assays?
MC4R barr agon: 4; NOD2 RIPK2 PPI: -7; TLR9-MyD88 block: 7; MC4R antag cAMP: 12

Results for COc1cc(C(=O)N/N=C/c2ccc(OC(=O)c3ccccc3Cl)c(OC)c2)ccc1O ?
MC4R barr agon: 11*; NOD2 RIPK2 PPI: 2; TLR9-MyD88 block: -7; MC4R antag cAMP: 6

How did O=c1[nH]nc(Cc2ccc(-c3ccccc3Cl)o2)c2ccccc12 do in these assays?
MC4R barr agon: 8.9*; NOD2 RIPK2 PPI: -4; TLR9-MyD88 block: -3; TLR4 MyD88 comp: -2; MC4R antag cAMP: -2

What do the screens show for `COC(=O)/C=C/c1c(C)nc(NCc2ccccc2)nc1Cl`?
MC4R barr agon: -1; NOD2 RIPK2 PPI: 4; TLR9-MyD88 block: 8; MC4R antag cAMP: 8

What do the screens show for `COc1cc(/C=C/C(=O)OCC(=O)NCCc2ccccc2)cc(OC)c1OC`?
MC4R barr agon: 0; NOD2 RIPK2 PPI: -7; TLR9-MyD88 block: -7; TLR4 MyD88 comp: -4; MC4R antag cAMP: 10

How did CCOC(=O)c1c(NC(=O)Cn2nc(C(=O)O)c3ccccc3c2=O)sc(C)c1C do in these assays?
MC4R barr agon: 9.0*; NOD2 RIPK2 PPI: -10; TLR9-MyD88 block: 0; MC4R antag cAMP: -2

Results for C#CCSc1nc2sc3c(c2c(=O)n1C)CCC3 ?
MC4R barr agon: 9.1*; NOD2 RIPK2 PPI: -4; TLR9-MyD88 block: -8; MC4R antag cAMP: -4

How did CC(=O)c1cccc(OCC(O)CNCCc2ccc(Cl)cc2)c1 (centres undefined) do in these assays?
MC4R barr agon: 0; NOD2 RIPK2 PPI: 5; TLR9-MyD88 block: -11; MC4R antag cAMP: 1
